B1: Osa-1-4 twister ribozyme (parent)
chain: CCGCCUAACACUGCCAAUGCCGGUCCCAAGCCCGGAUAAAAGUGGAGGGGGCGG

In this data set the parent is B1. Description: self-cleavage, relative activity (ratio to wild type); higher = more cleavage; co-transcriptional. The gist of the method:
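The 48 positions downstream of the cleavage site in a DNA template for a 54-nucleotide Oryza sativa twister ribozyme carried 97 % wild-type base and 1 % of each other base. After in vitro transcription (2 h, 37 °C) with co-transcriptional self-cleavage, the RNA was reverse-transcribed with a template-switching oligonucleotide, PCR-amplified and deep-sequenced. Relative activity is the fraction cleaved, judged by reads with or without upstream sequence and normalised to wild type.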
Turning to A41U G30U, the self-cleavage amounted to 0.04.
In the case of A41U G30A, the self-cleavage amounted to 0.06.
For the variant A41U C26U, the self-cleavage was found to be 0.93.
For A41U C26A the value was 0.06; for A41U C26G, 0.11.
A41U C32A: the self-cleavage turned out to be 0.1.
In the case of A41U C32U, the self-cleavage is 0.17.
For A41U C32G, the self-cleavage worked out at 0.18.
As to A41G C21G, the self-cleavage came to 0.13.
As for A41G C21A, the self-cleavage was 0.22.
Regarding A41G C21U, the self-cleavage was 0.75.
Take A41C U37C: the self-cleavage was 1.
Take A41C U37G: the self-cleavage was 1.02.
Regarding A41C U37A, the self-cleavage came to 0.92.
With A41G G13A, the self-cleavage is 0.06.
A41G G13C: the self-cleavage was 0.03.
The result for A41G G13U reads 0.04; that for A41G C9U, 0.11.
Regarding A41G C9A, the self-cleavage stood at 0.08.
Take A41G C9G: the self-cleavage is 0.22.
The result for A41C G35A reads 0.81; that for A41C G35U, 0.76; that for A41C G35C, 0.63.
For A41U G50C the value was 0.99.
With A41U G50U, the self-cleavage was 1.03.
Turning to A41U G50A, the self-cleavage was found to be 0.6.
Turning to A41G G30A, the self-cleavage stood at 0.05.
Turning to A41G G30C, the self-cleavage came out at 0.05.
On to A41G G30U, for which the self-cleavage was found to be 0.05.
As for A41G U12G, the self-cleavage was 0.21.
Consider A41G U12C, for which the self-cleavage was 0.78.
On to A41G U12A, for which the self-cleavage worked out at 0.87.
Regarding A41G G54U, the self-cleavage is 0.82.
For A41G G54C the value was 0.8; for A41G G54A, 0.81; for A41G U43A, 0.21.
For A41G U43G the value was 0.16.
A41G U43C: the self-cleavage worked out at 0.13.
The result for A41C G51C reads 0.07; that for A41C G51A, 0.28.
As to A41C G51U, the self-cleavage worked out at 0.16.
Turning to A41U C20A, the self-cleavage was found to be 0.85.
The result for A41U C20U reads 0.95; that for A41U C20G, 0.19; that for A41C A46C, 0.05.
The result for A41C A46U reads 0.08.
Turning to A41C A46G, the self-cleavage amounted to 0.06.
For A41C C31G, the self-cleavage was determined as 0.09.
For the variant A41C C31U, the self-cleavage was 0.8.
As for A41C C31A, the self-cleavage was 0.04.
For A41C U18A the value was 0.92; for A41C U18G, 0.85.
The result for A41C U18C reads 0.8; that for A41U G19A, 0.94.
As for A41U G19U, the self-cleavage was found to be 0.35.
Take A41U G19C: the self-cleavage is 0.24.
In the case of A41U U18A, the self-cleavage worked out at 0.92.
For the variant A41U U18G, the self-cleavage came out at 0.86.
For A41U U18C, the self-cleavage worked out at 0.93.
On to A41G C20U, for which the self-cleavage came to 0.85.
The result for A41G C20G reads 0.12; that for A41G C20A, 0.85.
For the variant A41G G53U, the self-cleavage is 0.25.
In the case of A41G G53A, the self-cleavage worked out at 0.61.
On to A41G G53C, for which the self-cleavage stood at 0.08.
For A41G C15G the value was 0.28; for A41G C15U, 0.22.
With A41G C15A, the self-cleavage was determined as 0.18.
For A41C G49A, the self-cleavage amounted to 0.11.
For A41C G49U the value was 0.12.
As to A41C G49C, the self-cleavage was found to be 0.08.
Consider A41G C31U, for which the self-cleavage worked out at 0.17.
Turning to A41G C31A, the self-cleavage is 0.04.
A41G C31G: the self-cleavage was 0.11.
Turning to A41C G54C, the self-cleavage is 0.85.
The result for A41C G54U reads 0.89.
In the case of A41C G54A, the self-cleavage stood at 0.92.
A41U G34C: the self-cleavage is 0.47.
In the case of A41U G34U, the self-cleavage was found to be 0.74.
A41U G34A: the self-cleavage turned out to be 0.82.
In the case of A41C G50U, the self-cleavage was 1.
For A41C G50A, the self-cleavage turned out to be 0.37.
In the case of A41C G50C, the self-cleavage was determined as 0.93.
Take A41C U12G: the self-cleavage came out at 0.8.
Regarding A41C U12A, the self-cleavage is 0.97.
The result for A41C U12C reads 0.55; that for A41G C26U, 0.17.
Turning to A41G C26A, the self-cleavage worked out at 0.05.
Take A41G C26G: the self-cleavage turned out to be 0.09.
For A41G G44C the value was 0.39.
Turning to A41G G44U, the self-cleavage was 0.31.
Take A41G G44A: the self-cleavage was 0.14.
For the variant A41C C26U, the self-cleavage is 0.8.
A41C C26A: the self-cleavage came to 0.06.
With A41C C26G, the self-cleavage came to 0.09.
With A41U A7U, the self-cleavage was determined as 0.11.
The result for A41U A7C reads 0.03; that for A41U A7G, 0.31; that for A41C G23A, 0.29.
For A41C G23U, the self-cleavage was found to be 0.06.
On to A41C G23C, for which the self-cleavage was determined as 0.06.
As to A41G G49U, the self-cleavage was determined as 0.07.
In the case of A41G G49A, the self-cleavage is 0.08.
Regarding A41G G49C, the self-cleavage was 0.06.
A41U C21A: the self-cleavage is 0.87.
With A41U C21U, the self-cleavage was 1.
The result for A41U C21G reads 0.1.
As for A41C G45C, the self-cleavage came out at 0.06.
The result for A41C G45U reads 0.11.
Consider A41C G45A, for which the self-cleavage is 0.13.
On to A41G G47U, for which the self-cleavage is 0.08.
Turning to A41G G47C, the self-cleavage was 0.07.
For A41G G47A, the self-cleavage came out at 0.1.
On to A41G U18G, for which the self-cleavage was 0.83.
The result for A41G U18A reads 0.77.
Turning to A41G U18C, the self-cleavage worked out at 0.74.
Regarding A41C G13C, the self-cleavage is 0.02.
As for A41C G13A, the self-cleavage was found to be 0.08.
For A41C G13U, the self-cleavage turned out to be 0.04.
Turning to A41U G47U, the self-cleavage came out at 0.25.
For the variant A41U G47C, the self-cleavage is 0.11.
The result for A41U G47A reads 0.27; that for A41U A8C, 0.07; that for A41U A8G, 0.41.
For A41U A8U the value was 0.25; for A41C C27U, 0.12; for A41C C27A, 0.13.
Regarding A41C C27G, the self-cleavage was determined as 0.06.
With A41G G50C, the self-cleavage came out at 0.77.
The result for A41G G50A reads 0.34; that for A41G G50U, 0.91; that for A41C C21G, 0.08.
For A41C C21U, the self-cleavage amounted to 1.04.
A41C C21A: the self-cleavage was determined as 0.45.
For the variant A41C C9A, the self-cleavage is 0.39.
The result for A41C C9G reads 0.41; that for A41C C9U, 0.79.
As to A41G G35U, the self-cleavage came to 0.51.
As to A41G G35A, the self-cleavage was 0.57.
For A41G G35C, the self-cleavage worked out at 0.15.
As for A41C C15A, the self-cleavage turned out to be 0.27.
Regarding A41C C15U, the self-cleavage turned out to be 0.36.
In the case of A41C C15G, the self-cleavage came out at 0.14.
Take A41C G22C: the self-cleavage was 0.05.
For the variant A41C G22A, the self-cleavage was 0.8.
The result for A41C G22U reads 0.49; that for A41C U43A, 0.45; that for A41C U43C, 0.22.
As for A41C U43G, the self-cleavage is 0.12.
The result for A41U C25A reads 0.1; that for A41U C25U, 0.91; that for A41U C25G, 0.11.
For A41G G45C, the self-cleavage came out at 0.05.
The result for A41G G45U reads 0.09; that for A41G G45A, 0.09.
A41U C27G: the self-cleavage was determined as 0.08.
With A41U C27U, the self-cleavage is 0.16.
For A41U C27A the value was 0.18.
For A41U G45A the value was 0.25.
Consider A41U G45U, for which the self-cleavage amounted to 0.12.
For A41U G45C, the self-cleavage turned out to be 0.06.
For the variant A41U C52G, the self-cleavage is 1.05.
For A41U C52A, the self-cleavage worked out at 1.02.
For A41U C52U, the self-cleavage was found to be 1.04.
The result for A41C C52G reads 1.04; that for A41C C52U, 1.03.
On to A41C C52A, for which the self-cleavage came to 0.94.

(Values after the RNAGym collection of RNA variant scans (doi:10.1002/anie.201605470).)
